Assay results reported in publication PMC3729352 (Pharmacological research : the official journal of the …, 2011).

Legend:
[1] = molecular target: T1, ABCG2 (Mus musculus, UniProt Q7TMS5); type: in vivo; conditions: Ko143 0, 1, 3 and 10 mg-kg^−1 i.p., 20 min prior to URB937 25 mg-kg^−1 s.c., ex vivo 1 h after URB937
T1 sequence (Q7TMS5 1-657): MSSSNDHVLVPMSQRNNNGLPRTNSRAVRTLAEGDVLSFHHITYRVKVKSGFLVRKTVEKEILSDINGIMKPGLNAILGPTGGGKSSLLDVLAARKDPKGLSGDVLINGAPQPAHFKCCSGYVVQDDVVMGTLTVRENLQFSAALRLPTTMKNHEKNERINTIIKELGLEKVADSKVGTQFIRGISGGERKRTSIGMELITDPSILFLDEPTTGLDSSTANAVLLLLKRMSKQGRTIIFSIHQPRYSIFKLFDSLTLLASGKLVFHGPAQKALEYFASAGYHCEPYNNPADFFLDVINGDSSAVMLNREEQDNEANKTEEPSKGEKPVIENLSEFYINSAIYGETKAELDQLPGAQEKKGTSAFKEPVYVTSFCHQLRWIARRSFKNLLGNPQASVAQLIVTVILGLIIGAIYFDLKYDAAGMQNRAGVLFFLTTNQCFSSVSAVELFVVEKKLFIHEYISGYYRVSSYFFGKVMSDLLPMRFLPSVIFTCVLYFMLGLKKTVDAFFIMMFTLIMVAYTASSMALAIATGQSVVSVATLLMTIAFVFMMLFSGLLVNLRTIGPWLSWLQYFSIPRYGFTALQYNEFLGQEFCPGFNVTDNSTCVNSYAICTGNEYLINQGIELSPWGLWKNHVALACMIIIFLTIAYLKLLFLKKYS

[2] = molecular target: T2, mouse Abcg2 (Mus musculus, UniProt Q7TMS5); assay: Transepithelial transport across MDCKII monolayers over-expressing mouse Abcg2; type: in vitro ADME
T2 sequence (Q7TMS5 1-657): T1 sequence (Q7TMS5 1-657)

[3] = Plasma and tissue levels of URB937 in wild-type and Abcg2-/- mice; type: in vivo, mouse; conditions: 25 mg-kg^−1 s.c., mean ± SEM; for Level of URB937 in brain / Level of URB937 in kidney / Level of URB937 in liver / Level of URB937 in spinal cord: 1 h; for concentration at 1 h: mouse, plasma, sc, 25 mg-kg^−1, Level of URB937 in plasma
Outline: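 Dosing: test compound 25 mg-kg−1 s.c. in saline/PEG400/Tween-80 (18:1:1) to Abcg2−/− (n = 4) and wild-type littermates (n = 5); killed at 1 h. Plasma obtained by cardiac puncture and spun 2000 × g. Tissue homogenates and plasma extracted with methanol/chloroform (1:2) containing internal standard. Analysis by ESI-LC/MS on a C18 column with a methanol/water gradient (0.25% acetic acid, 5 mM ammonium acetate) at m/z 377; mean ± SEM.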

[4] = molecular target: T3, FAAH (Mus musculus, UniProt O08914); assay: Ex vivo FAAH activity in tissues of wild-type and Abcg2-/- mice after URB937; conditions: URB937 25 mg-kg^−1 s.c., 1 h
T3 sequence (O08914 1-579): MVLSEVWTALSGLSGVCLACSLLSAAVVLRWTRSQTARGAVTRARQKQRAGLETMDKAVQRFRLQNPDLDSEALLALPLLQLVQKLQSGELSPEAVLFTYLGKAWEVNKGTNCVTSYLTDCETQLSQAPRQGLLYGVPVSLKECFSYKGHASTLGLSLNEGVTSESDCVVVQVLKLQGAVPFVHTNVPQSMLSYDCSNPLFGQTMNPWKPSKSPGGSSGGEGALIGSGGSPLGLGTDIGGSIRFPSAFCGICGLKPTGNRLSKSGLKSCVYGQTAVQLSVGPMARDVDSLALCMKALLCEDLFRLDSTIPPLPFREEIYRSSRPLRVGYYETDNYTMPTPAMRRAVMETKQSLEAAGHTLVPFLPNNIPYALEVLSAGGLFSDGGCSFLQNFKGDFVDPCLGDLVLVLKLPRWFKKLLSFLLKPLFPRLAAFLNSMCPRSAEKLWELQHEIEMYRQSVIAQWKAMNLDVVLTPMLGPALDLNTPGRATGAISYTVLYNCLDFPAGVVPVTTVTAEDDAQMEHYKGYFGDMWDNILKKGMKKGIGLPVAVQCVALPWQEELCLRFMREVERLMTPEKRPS
Outline: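 Male Abcg2−/− mice (n = 4) and wild-type FVB littermates (n = 5), 9–13 weeks, given test compound at 25 mg-kg−1 s.c. in saline/PEG400/Tween-80 (18:1:1). Killed 1 h later; tissues homogenized in 50 mM Tris-HCl pH 7.5 with 0.32 M sucrose. FAAH assay: 37°C, 30 min, 0.05% BSA, 50 µg protein (100 µg liver), 10 µM anandamide plus [3H]-anandamide. Read-out: aqueous-phase scintillation counting; mean ± SEM.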

[5] = Transepithelial transport across MDCKII parental monolayers; type: in vitro ADME, canine; conditions: dog, MDCK
[6] = molecular target: T4, human ABCG2 (Homo sapiens, UniProt Q9UNQ0)
T4 sequence (Q9UNQ0 1-655): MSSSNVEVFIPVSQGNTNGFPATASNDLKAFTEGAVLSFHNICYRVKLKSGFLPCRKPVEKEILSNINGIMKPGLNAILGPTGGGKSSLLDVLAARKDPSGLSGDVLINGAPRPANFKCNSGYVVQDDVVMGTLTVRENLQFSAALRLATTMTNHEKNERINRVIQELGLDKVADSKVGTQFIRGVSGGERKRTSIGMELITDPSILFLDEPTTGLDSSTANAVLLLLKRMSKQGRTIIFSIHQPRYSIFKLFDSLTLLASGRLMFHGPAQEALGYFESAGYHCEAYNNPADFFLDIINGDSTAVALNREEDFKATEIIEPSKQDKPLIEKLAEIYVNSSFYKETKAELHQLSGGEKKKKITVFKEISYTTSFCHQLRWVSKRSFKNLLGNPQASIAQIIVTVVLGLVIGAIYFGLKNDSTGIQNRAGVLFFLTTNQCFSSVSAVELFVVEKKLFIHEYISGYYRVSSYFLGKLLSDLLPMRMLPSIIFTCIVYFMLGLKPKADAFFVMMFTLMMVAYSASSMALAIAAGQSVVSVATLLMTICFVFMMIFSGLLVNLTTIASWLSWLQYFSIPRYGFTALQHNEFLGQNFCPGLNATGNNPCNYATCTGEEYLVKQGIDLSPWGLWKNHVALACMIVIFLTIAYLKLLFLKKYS

[7] = molecular target: T3, FAAH; conditions: cited from earlier work

COc1ccc2c3c([nH]c2c1)[C@H](CC(C)C)N1C(=O)[C@H](CCC(=O)OC(C)(C)C)NC(=O)[C@@H]1C3 [Ko143, reference compound]
brain FAAH activity [1]: dose-dependent decrease
inhibition of Abcg2-mediated transport of URB937 ([2]; Ko143 1 µM, URB937 5 µM, MDCKII-Abcg2): completely inhibited

NC(=O)c1cccc(-c2cc(OC(=O)NC3CCCCC3)ccc2O)c1 [URB937, cyclohexylcarbamic acid 3'-carbamoyl-6-hydroxybiphenyl-3-yl ester]
Level of URB937 in brain ([3]; Abcg2^−/− mice): 1.15 ± 0.04 pmol/mg
Level of URB937 in kidney ([3]; Abcg2^−/− mice): 34.97 ± 0.35 pmol/mg
Level of URB937 in liver ([3]; Abcg2^−/− mice): 7.75 ± 2.3 pmol/mg
Level of URB937 in spinal cord ([3]; Abcg2^−/− mice): 0.80 ± 0.10 pmol/mg
concentration at 1 h ([3]; Abcg2^−/− mice): 6.95 ± 0.9 µM
concentration at 1 h ([3]; wild-type mice): 8.34 ± 1.7 µM
Level of URB937 in brain ([3]; wild-type mice): 0.46 ± 0.12 pmol/mg
Level of URB937 in kidney ([3]; wild-type mice): 33.88 ± 3.3 pmol/mg
Level of URB937 in liver ([3]; wild-type mice): 7.51 ± 3.1 pmol/mg
Level of URB937 in spinal cord ([3]; wild-type mice): 0.29 ± 0.04 pmol/mg
reduction in FAAH activity in brain and spinal cord ([4]; Abcg2^−/− mice compared to wild-type): 80%
FAAH activity in liver and kidney tissue ([4]; wild-type and Abcg2^−/− mice): nearly abolished
inhibition of FAAH activity in CNS ([4]; wild-type mice): almost no inhibition
efflux ratio at 4 h, 5 µM ([2]; mouse): 13.6
increase of relative transport ratio by over-expression vs parental cells ([2]; mouse Abcg2 over-expression): ~10 folds
efflux ratio at 4 h, 5 µM [5]: 1.5
increase of relative transport ratio by over-expression vs parental cells [6]: ~10 folds
potency at inhibiting FAAH activity in mouse liver relative to mouse brain ([7]; mouse liver vs mouse brain): 400 times
half-maximal effective dose (ID50), liver FAAH activity ([7]; systemic administration in mice, liver): 0.1 mg/kg
FAAH activity in forebrain, hypothalamus and spinal cord ([7]; systemic administration in mice): fails to alter
